# In ChEMBL document CHEMBL3612059, “Synthesis of 1,2-benzisoxazole tethered 1,2,3-triazoles that exhibit anticancer activity in acute myeloid leukemia cell lines by inhibiting histone deacetylases, and inducing p21 and tubulin acetylation” (Bioorg Med Chem, 2015):
# Active and inactive are the calls of the source. No cut-off for these calls is given here.
# What was measured:
# MOLM-14 [1] = experiment: Induction of apoptosis in human MOLM14 cells assessed as early apoptotic cells at 5 uM after 72 hrs by Annexin V-FITC/propidium iodide staining-based flow cytometric analysis (reference value: 7%); assay type: functional
# In short: (§1)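 100,000 cells per well treated with 2.5, 5.0 or 10 μM for 72 h. Washed in ice-cold Ca/Mg-free PBS, resuspended in 100 μl binding buffer, stained with 5 μl PI plus 3 μl annexin V-FITC for 15 min in the dark, then read immediately by flow cytometry. Quadrants scored as live, early apoptotic, late apoptotic and necrotic.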
# MOLM-14 [2] = experiment: Induction of apoptosis in human MOLM14 cells assessed as early apoptotic cells at 10 uM after 72 hrs by Annexin V-FITC/propidium iodide staining-based flow cytometric analysis (reference value: 7%); assay type: functional; in short: as §1
# MOLM-14 [3] = experiment: Induction of apoptosis in human MOLM14 cells assessed as late apoptotic cells at 10 uM after 72 hrs by Annexin V-FITC/propidium iodide staining-based flow cytometric analysis (reference value: 2%); assay type: functional; in short: as §1
# MV4-11 [4] = experiment: Induction of apoptosis in human MV4-11 cells assessed as late apoptotic cells at 2.5 uM after 72 hrs by Annexin V-FITC/propidium iodide staining-based flow cytometric analysis (reference value: 2%); assay type: functional; in short: as §1
# MV4-11 [5] = experiment: Induction of apoptosis in human MV4-11 cells assessed as early apoptotic cells at 10 uM after 72 hrs by Annexin V-FITC/propidium iodide staining-based flow cytometric analysis (reference value: 7%); assay type: functional; in short: as §1
# MV4-11 [6] = experiment: Induction of apoptosis in human MV4-11 cells assessed as necrotic cells at 10 uM after 72 hrs by Annexin V-FITC/propidium iodide staining-based flow cytometric analysis relative to control; assay type: functional
# In short: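 MV4-11 cells (RPMI, 10 % FBS, 37 °C, 5 % CO2), 100,000 per well, exposed to PTB at 2.5, 5.0 or 10 μM for 72 h. Washed in ice-cold Ca/Mg-free PBS, stained with annexin V-FITC and PI in 1X binding buffer for 15 min in the dark, then read at once by flow cytometry. Necrotic cells are the annexin-negative/PI-positive quadrant.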
# MOLM-14 [7] = experiment: Induction of apoptosis in human MOLM14 cells after 72 hrs by Annexin V-FITC/propidium iodide staining-based flow cytometric analysis; assay type: functional, cell-based; in short: as §1
# MV4-11 [8] = experiment: Induction of apoptosis in human MV4-11 cells after 72 hrs by Annexin V-FITC/propidium iodide staining-based flow cytometric analysis; assay type: functional, cell-based; in short: as §1
# MV4-11 [9] = experiment: Upregulation of p21 protein expression in human MV4-11 cells by Western blot analysis; assay type: functional, cell-based
# [10] = target: Histone deacetylase (Homo sapiens) (UniProt Q13547+O15379+Q9UBN7+Q92769+Q9UQL6+Q8WUI4+Q9BY41+Q96DB2+P56524+Q9UKV0+Q969S8); experiment: Inhibition of HDAC in human MV4-11 cells assessed as increase in acetylation of histone H3 by Western blot analysis; assay type: cell-based
# In short: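 MV4-11 cells were treated and histones acid-extracted: Triton buffer, then NaCl buffer, 0.24 M H2SO4 on ice for 2 h, acetone precipitation overnight, Bradford quantitation. Histones (0.5 µg) were run on 4-20 % gradient gels, blotted to PVDF, blocked in 5 % milk and probed overnight at 4 °C with anti-acetyl-histone H3 (1:1000). HRP secondary, ECL detection, total histone H3 as loading control.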
# MV4-11 [11] = experiment: Effect on total histone H3 protein expression in human MV4-11 cells by Western blot analysis; assay type: ADME, cell-based
# In short: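 Histones acid-extracted from MV4-11 cells: Triton/EDTA buffer lysis, NaCl wash, then 0.24 M H₂SO₄ final on ice for 2 h and acetone precipitation. Protein measured by Bradford. 0.5 µg loaded on 4-20 % gradient gels and transferred to PVDF. Anti-histone H3 probed as loading control alongside anti-acetyl-H3 (1:1000 in 5 % milk, overnight, 4 °C); HRP secondary 1 h, ECL detection.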
# MOLM-14 [12] = experiment: Cell cycle arrest in human MOLM14 cells assessed as decrease in cells level at G1 phase after 72 hrs by propidium iodide staining-based flow cytometric analysis; assay type: functional
# In short: (§2)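 Cells in RPMI with 10 % FBS at 37 °C, 5 % CO₂; treated up to 72 h, washed in cold PBS, fixed in -20 °C-precooled 70 % ethanol at 4 °C. Stained with 50 µg/ml PI, 1 % Triton X-100 and 20 µg/ml RNase A in PBS, 30 min, 37 °C, dark. Cell-cycle phases read by flow cytometry; three independent experiments, mean ± SD.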
# MV4-11 [13] = experiment: Cell cycle arrest in human MV4-11 cells assessed as decrease in cells level at G1 phase after 72 hrs by propidium iodide staining-based flow cytometric analysis; assay type: functional; in short: as §2
# MOLM-14 [14] = experiment: Induction of apoptosis in human MOLM14 cells assessed as early apoptotic cells at 2.5 uM after 72 hrs by Annexin V-FITC/propidium iodide staining-based flow cytometric analysis (reference value: 7%); assay type: functional; in short: as §1
# MOLM-13 (Homo sapiens) [15] = experiment: Induction of apoptosis in human MOLM13 cells after 72 hrs by Annexin V-FITC/propidium iodide staining-based flow cytometric analysis
# MOLM-13 (Homo sapiens) [16] = experiment: Induction of apoptosis in human MOLM13 cells assessed as upregulation of cleaved PARP expression after 24 hrs by Western blot analysis
# MOLM-13 (Homo sapiens) [17] = experiment: Cell cycle arrest in human MOLM13 cells assessed as accumulation at G2/M phase after 72 hrs by propidium iodide staining-based flow cytometric analysis
# MOLM-13 (Homo sapiens) [18] = experiment: Cell cycle arrest in human MOLM13 cells assessed as decrease in cells level at G1 phase after 72 hrs by propidium iodide staining-based flow cytometric analysis
# MOLM-13 (Homo sapiens) [19] = experiment: Induction of apoptosis in human MOLM13 cells assessed as necrotic cells at 5 uM after 72 hrs by Annexin V-FITC/propidium iodide staining-based flow cytometric analysis (reference value: 3%)
# MOLM-13 (Homo sapiens) [20] = experiment: Induction of apoptosis in human MOLM13 cells assessed as necrotic cells at 10 uM after 72 hrs by Annexin V-FITC/propidium iodide staining-based flow cytometric analysis (reference value: 3%)
# MOLM-13 (Homo sapiens) [21] = experiment: Induction of apoptosis in human MOLM13 cells assessed as late apoptotic cells at 5 uM after 72 hrs by Annexin V-FITC/propidium iodide staining-based flow cytometric analysis (reference value: 7%)
# MOLM-13 (Homo sapiens) [22] = experiment: Induction of apoptosis in human MOLM13 cells assessed as early apoptotic cells at 5 uM after 72 hrs by Annexin V-FITC/propidium iodide staining-based flow cytometric analysis (reference value: 11%)
# MOLM-13 (Homo sapiens) [23] = experiment: Induction of apoptosis in human MOLM13 cells assessed as early apoptotic cells at 2.5 uM after 72 hrs by Annexin V-FITC/propidium iodide staining-based flow cytometric analysis (reference value: 11%)
smiles,measurement,setting,value
c1ccc(Oc2ccc(-c3cn(-c4noc5ccccc45)nn3)cc2)cc1,Activity,MOLM-14 [1],17%
same,Activity,MOLM-14 [2],24%
same,Activity,MOLM-14 [3],30%
same,Activity,MV4-11 [4],15%
same,Activity,MV4-11 [5],20%
same,Activity,MV4-11 [6],5%
same,Activity,MOLM-14 [7],Dose-dependent effect
same,Activity,MV4-11 [8],Dose-dependent effect
same,Activity,MV4-11 [9],Active
same,inhibition,[10],Active
same,Activity,MV4-11 [11],Non-toxic
same,Activity,MOLM-14 [12],Active
same,Activity,MV4-11 [13],Active
same,Activity,MOLM-14 [14],12%
same,Activity,MOLM-13 (Homo sapiens) [15],Dose-dependent effect
same,Activity,MOLM-13 (Homo sapiens) [16],Dose-dependent effect
same,Activity,MOLM-13 (Homo sapiens) [17],Active
same,Activity,MOLM-13 (Homo sapiens) [18],Active
same,Activity,MOLM-13 (Homo sapiens) [19],18%
same,Activity,MOLM-13 (Homo sapiens) [20],18%
same,Activity,MOLM-13 (Homo sapiens) [21],26%
same,Activity,MOLM-13 (Homo sapiens) [22],19%
same,Activity,MOLM-13 (Homo sapiens) [23],15%
